# Screens deposited in PubChem by The Scripps Research Institute Molecular Screening Center.
# CHRM4 antagonist: antagonists of human muscarinic M4 receptor (CHRM4) | P08173 | CHO-hM4 cells, ACh EC80, Fluo-8 calcium fluorescence | inhibition, % at 3 µM | 360,000 tested, 0.73% active | AID 624125;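 active = inhibition above its plate's cutoff, the mean inhibition of sample wells plus 3 SD, cut at about 27% in these data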;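 note: 0% = acetylcholine EC80 with DMSO and 100% = DMSO without agonist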
# M4 ag: agonists of human muscarinic M4 receptor (CHRM4); activation, % at 3 µM; P08173; CHO-K1 hM4/Gqi5, Fluo-8 calcium fluorescence; vehicle 0%, full acetylcholine response 100%; 360,000 tested, 0.14% active;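 active = activation above the run mean over all test wells plus 3 SD, cut at about 32% in these data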;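 note: peak over basal fluorescence ratio per well then scaled between controls; 0% = DMSO wells and 100% = acetylcholine at EC100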
# M4 PAM: potentiates acetylcholine response at human M4 receptor. P08173. CHO-K1 hM4/Gqi5, Fluo-8 calcium fluorescence, ACh EC20; 0% = ACh EC20, 100% = maximal ACh. activation, % at 3 µM. 360,000 tested, 0.4% active;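 active = activation above its plate's cutoff, the mean activation of sample wells plus 3 SD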
# M5 ag: agonists of human muscarinic M5 receptor (CHRM5); CHO-K1 hM5 cells, Fluo-8 calcium fluorescence; 0% DMSO wells, 100% maximal acetylcholine response; activation, % at 3 µM; 360,000 tested, 0.19% active; AID 624037;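 active = activation above the run's mean over test compounds plus 3 SD, cut at about 23% in these data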;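 note: signal is peak over basal fluorescence ratio across the kinetic read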
# Target sequence (P08912 whole entry, looked up): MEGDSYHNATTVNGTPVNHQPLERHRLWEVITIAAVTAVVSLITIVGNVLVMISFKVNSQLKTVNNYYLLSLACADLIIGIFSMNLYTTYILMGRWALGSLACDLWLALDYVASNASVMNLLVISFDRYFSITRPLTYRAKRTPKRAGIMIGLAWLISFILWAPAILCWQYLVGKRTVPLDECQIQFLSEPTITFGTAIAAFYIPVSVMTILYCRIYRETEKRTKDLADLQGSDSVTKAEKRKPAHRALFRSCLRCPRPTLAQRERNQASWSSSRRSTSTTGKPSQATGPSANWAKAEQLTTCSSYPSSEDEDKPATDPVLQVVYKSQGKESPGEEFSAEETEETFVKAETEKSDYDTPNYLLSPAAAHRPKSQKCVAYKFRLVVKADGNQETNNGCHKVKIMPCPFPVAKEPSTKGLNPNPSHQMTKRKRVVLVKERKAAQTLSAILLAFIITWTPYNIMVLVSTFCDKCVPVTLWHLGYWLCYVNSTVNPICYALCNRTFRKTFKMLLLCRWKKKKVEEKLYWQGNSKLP
# CHRM5 PAM: potentiates acetylcholine response at human M5 receptor | P08912 | CHO-K1 hM5, Fluo-8 calcium, ACh EC20 PAM; 0% = ACh EC20, 100% = ACh EC100 | activation, % at 3 µM | 360,000 tested, 0.3% active | AID 624038;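 active = activation above the run cutoff, the mean activation of all test compounds plus 3 SD, cut at about 18% in these data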
#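 System: CHO-K1 cell line with stable human muscarinic M5 receptor expression | Also added: EC20 acetylcholine as agonist stimulus | Compound: One concentration, 3 µM final (nominal) | Timing: Fluo-8 loading 80 min at 37 °C plus 30 min room temperature | Measured by: Fluo-8 calcium dye fluorescence, kinetic read | Read-out basis: % activation, ACh-normalized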
# CHRM5 antagonist: blocks acetylcholine activation of human M5 receptor | P08912 | CHO-hM5 cells, Fluo-8 calcium fluorescence, ACh EC80 | inhibition, % at 3 µM | 360,000 tested, 0.59% active | AID 624040;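 active = inhibition above a per-plate cutoff, the mean of that plate's test compounds plus 3 SD, cut at about 27% in these data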;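 note: 0% = acetylcholine EC80 with DMSO and 100% = DMSO without agonist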
# The depositor's hits bear a star. An excerpt weighted towards active compounds, which were near 1.8% of everything screened.
SMILES,CHRM4 antagonist,M4 ag,M4 PAM,M5 ag,CHRM5 PAM,CHRM5 antagonist
CN(C)CCC[C@]1(c2ccc(F)cc2)OCc2cc(C#N)ccc21,3,2,-5,0,-3,8
CS(=O)(=O)N1CCCC(C(=O)Nc2cccc(F)c2)C1 (stereo not given),-15,1,-1,6,18*,-5
Cc1occc1C(=O)N1CCCC(CCC(=O)NCc2ccc(F)c(F)c2)C1 (stereo not given),-7,2,2,-2,3,2
NC(=O)N/N=C/c1c(F)cccc1F,-2,1,23*,-1,-3,11
Oc1ccc(CCc2ccccn2)cc1,-2,1,5,2,4,6
CCCCCC[n+]1c(-c2ccc(Cl)cc2Cl)csc1Nc1ccccc1,-10,0,1,0,-3,-4
CCOC(=O)[C@]12CCCC=C1N(CCc1ccc(OC)c(OC)c1)C(=O)[C@H](CC(=O)NCCc1ccccc1OC)C2,-2,15,-8,1,-8,14
CN(C(=O)CCNC(=O)Cn1cnc2ccccc2c1=O)c1ccc(Br)cc1,9,1,-4,0,0,6
CCc1c(-c2ccccc2F)ncn1Cc1cccc(-c2ccccc2)c1,19,11,-15,-1,-17,11
CC(C)C[C@H](NC(=O)c1nc[nH]c1C(=O)N1CCN(C(=O)OC(C)(C)C)CC1)C(=O)OC(C)(C)C,1,0,25*,1,10,6
CCCN(CC(=O)Nc1ccccc1C)C(=O)c1cccc(S(=O)(=O)N2CCc3ccccc3C2)c1,23,22,-15,7,-16,28*
CN1CCN(C(=O)c2cc(Oc3c(F)c(F)c(F)c(F)c3F)cc(C(=O)N3CCN(C)CC3)c2)CC1,-4,1,5,-2,2,-1
OC(CCCN1CCCCC1)(c1ccccc1)c1ccccc1,47*,1,-18,-1,-18,24
CC1CN(C(=O)N(C)C)CCN1C(=O)N(C)C (stereo not given),31*,0,13,-2,-4,7
CCc1cccc2c1Sc1ccccc1CC2N1CCNCC1 (stereo not given),24,8,-40,-18,-15,4
CC(=O)c1ccc(NC(=O)Nc2cccc(Cl)c2)cc1,12,15,-8,8,-21,28*
Cc1ccc(S(=O)(=O)n2cnc(C)c2)cc1,-2,0,-3,14,20*,-17
Cc1c(Cl)c([N+](=O)[O-])nn1CCCC(=O)Nc1c(C)n(C)n(-c2ccccc2)c1=O,27*,1,-42,-19,-31,17
NCCCCCc1cn(CC(=O)NCCCCCCCCCCC(=O)N2CCNCC2)nn1,-12,1,23*,-4,4,-4
CS(=O)(=O)c1ccc2nc(NC(=O)Nc3ccc(Cl)c(Cl)c3)sc2c1,-13,2,8,0,0,-5
CC(=O)c1cccc(OCc2cc(C(=O)N(C)Cc3cnccn3)no2)c1,-8,3,5,1,1,1
O=S(=O)(c1cccc2nsnc12)N1CCCC1,-1,2,23,-1,-6,-5
O=C(CCC1CCN(Cc2ccccc2O)CC1)NC1CC1,-5,0,-3,-6,21*,-11
CCCNc1nc(C)cc(-c2cc(-c3ccccc3)on2)n1,6,-1,8,-5,-2,12
CN1CCC(C2(O)c3ccccc3CSc3sccc32)CC1 (stereo not given),-1,1,-6,-14,-30,11
SMILES,CHRM4 antagonist,M4 ag,M4 PAM,M5 ag,CHRM5 PAM,CHRM5 antagonist
CC(C)N(C(=O)C(=O)c1cccn1-c1ccccc1C#N)C(C)C,1,1,17*,-2,16,-14
CCOc1ccc2[nH]c(=O)c(CN(Cc3ccc(C)cc3)C(=O)N3CCCC3)cc2c1,-5,0,-8,-2,-11,32*
CC1(C(=O)NS(=O)(=O)c2cccc(Cl)c2)CCN1C(=O)CC1CC1 (stereo not given),-6,0,11,1,0,4
COc1ccc(CCNC(=O)CCCCC(=O)NCCc2ccc(OC)cc2)cc1,0,0,-1,-3,-2,16
Cn1c(SCCN2CCCC2)nnc1C1CCN(S(=O)(=O)c2cccc(F)c2)CC1,32*,1,-16,-8,-8,13
CC(=O)NC1(NC(C)=O)CCN(C)C(c2ccccc2)C1C (stereo not given),11,1,20,26*,10,-8
CC(=O)NCCNC(=O)c1ccc(CSc2nc3ccccc3s2)cc1,39*,1,-13,-1,1,-4
Cc1c(CNC(=O)C2CCC(=O)N(CCc3ccccc3)C2)cnn1C (stereo not given),-3,0,21*,-3,2,12
Cc1cc(N/N=C/c2ccc(O)cc2O)nc(-c2ccccc2O)n1,30*,21,-25,5,-17,24
CCn1c(CNc2ccccc2Cl)nnc1SCCN1CCCCC1,33*,1,-19,-8,-7,1
O=C(Cc1ccc(Cl)cc1)Nc1ccccc1C(=O)N1CCCCC1,3,1,-3,0,-12,28*
Cc1ccc(C)c(OCc2nnc(NC(=O)c3ccc4c(c3)OCO4)s2)c1,-3,1,19,-3,-4,9
CN1CCN(NC(=O)C23CC4CC(CC(C4)C2)C3)CC1,-8,1,7,-2,9,-10
N#Cc1c(C#N)c(SSc2c(C#N)c(C#N)c(N)n2-c2ccccc2)n(-c2ccccc2)c1N,-11,1,-2,3,-8,15
COC(=O)Cn1c(=O)n(CCc2ccccc2)c(=O)c2c3c(sc21)CCCC3,30*,-3,-32,-8,-16,22
Cc1ccc(Cc2c(C3CCCCC3)nc3c(C)cc(Br)cn23)cc1,-18,-1,6,-1,-8,-3
Cc1ccc(NC(=O)c2oc3ccc(S(=O)(=O)N4CCOCC4)cc3c2C)c(C)c1,-9,4,0,3,-1,8
COc1ccccc1CNC(=O)C1CC(c2ccccc2[N+](=O)[O-])=NO1 (stereo not given),-6,1,14,0,21*,-6
